Experimental findings from ChEMBL document CHEMBL3856196, “3-(Benzodioxan-2-ylmethoxy)-2,6-difluorobenzamides bearing hydrophobic substituents at the 7-position of the benzodioxane nucleus potently inhibit methicillin-resistant Sa and Mtb cell division” (Eur J Med Chem, 2016) are described below.

Values after ≈ are worked out from the molar mass of the structure shown. Active and inactive are the calls of the source.

Series [1] has as its system Staphylococcus aureus. Nature of the series: Antibacterial activity against […] Staphylococcus aureus ATCC 29213 after 16 hrs by spectrophotometric analysis. The series is classed as functional. The note with it: ATCC 29213, 16 h.
For series [2], the target named is T1, Cell division protein FtsZ (Staphylococcus aureus) (UniProt P0A031).
T1 sequence (whole entry): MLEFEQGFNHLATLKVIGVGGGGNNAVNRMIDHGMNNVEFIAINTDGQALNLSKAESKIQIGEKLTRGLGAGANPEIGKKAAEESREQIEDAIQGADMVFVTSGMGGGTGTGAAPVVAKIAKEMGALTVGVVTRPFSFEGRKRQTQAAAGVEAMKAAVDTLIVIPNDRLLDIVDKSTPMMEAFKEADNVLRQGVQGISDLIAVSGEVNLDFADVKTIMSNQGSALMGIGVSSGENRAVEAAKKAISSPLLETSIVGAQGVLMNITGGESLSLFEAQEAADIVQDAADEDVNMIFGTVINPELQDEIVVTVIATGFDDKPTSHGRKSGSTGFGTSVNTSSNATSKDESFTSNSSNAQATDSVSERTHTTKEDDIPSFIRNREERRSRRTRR
The series can be described thus: Inhibition of Staphylococcus aureus FtsZ assessed as cellular desegregation at 1 ug/ml after 16 hrs by transmission electron microscopic analysis. Summed up: (§1)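 S. aureus at 10⁹ cells/ml grown 16 h at 37 °C with compound, untreated control included. Cells were pelleted at 3100 × g for 5 min, fixed in 2.5% glutaraldehyde in 0.1 M Na cacodylate pH 7.4 for 1 h at 4 °C, post-fixed in 1% OsO₄ for 1 h at 4 °C, and examined by TEM for septum and ultrastructure.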

A short description of series [3]: Cytotoxicity against human MRC5 cells assessed as reduction in cell viability after 24 hrs by MTT assay. The series is classed as toxicity, cell-based. The note with it: mrc5, 24 h. Summed up:
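MRC-5 lung fibroblasts (DMEM, 10% heat-inactivated calf serum, 37 °C, 5% CO₂) at 10⁴ cells/well were exposed 24 h to twofold serial dilutions in DMEM. Then 1 mg/ml MTT in serum-free DMEM for 3 h, DMSO solubilisation, A570. Cytotoxicity % = 100 − (sample OD/untreated OD) × 100; TD₅₀/TD₉₀ are concentrations cutting viability 50/90%.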
A general note: Tetrazolium assays rely on reduction of a dye to a coloured formazan, in cell work by metabolically active cells.

The nature of series [4]: Therapeutic index, ratio of TD90 for human MRC5 cells to MBC for […] Staphylococcus aureus ATCC 29213. The series is classed as cell-based. The note with it: read-out: TI. Put shortly:
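Ratio of TD₉₀ (MTT assay on MRC-5, 24 h exposure) to MBC against MRSA ATCC 29213 (LB tube assay, wash-out and overnight regrowth by OD600).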

In series [5] the target is T1, Cell division protein FtsZ (Staphylococcus aureus). The series can be described thus: Inhibition of Staphylococcus aureus FtsZ assessed as increase in cell volume at 1 ug/ml after overnight incubation by phase-contrast light microscopic analysis. Summed up:
(§2)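 S. aureus grown overnight with compound at levels starting from the previously determined MIC. Untreated cultures served as negative control. Examined by phase-contrast microscopy at 630×.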

The target is the same in series [6]. The series can be described thus: Inhibition of Staphylococcus aureus FtsZ assessed as cellular desegregation at 1 ug/ml after overnight incubation by phase-contrast light microscopic analysis. Summed up:
as §2

Series [7] shares this target. Nature of the series: Inhibition of Staphylococcus aureus FtsZ assessed as bacterial swelling at 1 ug/ml after overnight incubation by phase-contrast light microscopic analysis. Put shortly:
as §2

Series [8] has the same target. The series can be described thus: Inhibition of Staphylococcus aureus FtsZ assessed as alteration in septum formation at 0.25 ug/ml after 16 hrs by transmission electron microscopic analysis. Summed up: as §1
Series [9] has the same target. The series can be described thus: Inhibition of Staphylococcus aureus FtsZ assessed as bacterial swelling at 0.25 ug/ml after overnight incubation by phase-contrast light microscopic analysis. Put shortly:
as §2

The test system of series [10] is Enterococcus faecalis. The series can be described thus: Antibacterial activity against vancomycin-susceptible Enterococcus faecalis clinical isolates after 24 hrs by CLSI […] broth microdilution method. The series is classed as functional. The following applies: for MBC: read-out: MBC99.9. Summed up: (§3)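 CLSI broth microdilution on clinical isolates. Log-phase bacteria in saline at 1–2 × 10⁵ CFU/mL were mixed with compounds diluted in LB, final 0.097–100 μg/mL, for 24 h at 37 °C. MIC is the lowest concentration with total growth inhibition. For MBC, clear wells were plated on sheep-blood agar for 18 h; >99.9% kill versus untreated control. Triplicate.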

Series [11] relates to Staphylococcus aureus. Nature of the series: Antibacterial activity against methicillin-susceptible Staphylococcus aureus clinical isolates after 24 hrs by CLSI […] broth microdilution method. It is filed as functional. The following applies: for MBC: read-out: MBC99.9. Put shortly:
as §3
Background: In broth dilution the organism is exposed to a series of concentrations in liquid medium.

For series [12], the system named is Enterococcus faecalis. The series can be described thus: Antibacterial activity against vancomycin-resistant Enterococcus faecalis clinical isolates after 24 hrs by CLSI […] broth microdilution method. The following applies: for MBC: read-out: MBC99.9. The series is classed as functional. Summed up: as §3
Series [13] deals with Staphylococcus aureus. Nature of the series: Antibacterial activity against methicillin-resistant Staphylococcus aureus clinical isolates after 24 hrs by CLSI […] broth microdilution method. It is filed as functional. The following applies: for MBC: read-out: MBC99.9. Summed up: as §3
The subject of series [14] is Mycobacterium tuberculosis. Nature of the series: Inhibition of FtsZ polymerization in GFP-tagged Mycobacterium tuberculosis assessed as presence of elongated cells with enlarged bacterial pole at 8 ug/ml by fluorescence-based microscopic analysis. Put shortly: (§4)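 GFP-expressing M. smegmatis or M. tuberculosis grown at subMIC concentrations on glass coverslips in 7H9/ADC/Tween 80. Cells were fixed with phosphate-buffered 4% paraformaldehyde and examined by fluorescence microscopy at 100× for cell morphology.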

In series [15] the target is T1, Cell division protein FtsZ (Staphylococcus aureus). The series can be described thus: Inhibition of Staphylococcus aureus FtsZ assessed as cellular desegregation at 0.25 ug/ml after overnight incubation by phase-contrast light microscopic analysis. Summed up: as §2
Series [16] has as its system Mycobacterium tuberculosis. The series can be described thus: Antitubercular activity against Mycobacterium tuberculosis H37Rv by Alamar blue assay. The series is classed as functional. Put shortly:
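M. tuberculosis in 7H9 medium with ADC and 0.05% Tween 80; MIC by microplate Alamar Blue assay.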
For orientation: Resazurin is reduced to fluorescent resorufin, in cell work by metabolically active cells.

The target of series [17] is T1, Cell division protein FtsZ (Staphylococcus aureus). Nature of the series: Inhibition of Staphylococcus aureus FtsZ assessed as increase in cell volume at 0.25 ug/ml after overnight incubation by phase-contrast light microscopic analysis. Summed up: as §2
The test system of series [18] is Mycolicibacterium smegmatis. The series can be described thus: Inhibition of FtsZ polymerization in GFP-tagged Mycobacterium smegmatis assessed as presence of elongated cells with enlarged bacterial pole at 0.5 ug/ml by fluorescence-based microscopic analysis. Put shortly:
as §4

As a reminder, the MIC is the smallest concentration in the dilution series that meets the test's criterion for growth inhibition. A low value points to greater potency. The term MIC90 denotes the lowest concentration that inhibits either 90% of growth or 90% of the strains tested, depending on the study.

In series [1], `NC(=O)c1c(F)ccc(OCC2COc3ccc(N)cc3O2)c1F` (stereo not given) yielded an MBC of 100 µg/mL (≈ 297 µM) and an MIC of 100 µg/mL (≈ 297 µM).

Regarding `NC(=O)c1ccc2c(c1)OC(COc1ccc(F)c(C(N)=O)c1F)CO2` (stereo not given), the minimal inhibitory concentration (MIC) in series [1] was > 100 µg/mL.

In series [1], `NC(=O)c1c(F)ccc(OCC2CCc3ccccc3O2)c1F` (stereo not given) came in with an MBC of 5 µg/mL (≈ 15.7 µM) and an MIC of 5 µg/mL (≈ 15.7 µM).

Turning to `COC(=O)c1ccc2c(c1)OC(COc1ccc(F)c(C(N)=O)c1F)CO2` (stereo not given), the inhibition entry in series [2], in [5], in series [6] and in [7] was “Active” throughout. Also, the TD90 in series [3] was > 1280 µg/mL. Besides, the selectivity ratio in series [4] was > 1280. Moreover, the MBC in series [1] was 0.625 µg/mL (≈ 1.65 µM). Besides, in series [1], it took 0.625 µg/mL (≈ 1.65 µM) to inhibit growth (MIC).

With `NC(=O)c1c(F)ccc(OCC2COc3ccc(F)cc3O2)c1F` (stereo not given), in [1], the MBC was determined as 2.5 µg/mL (≈ 7.37 µM) and 2.5 µg/mL (≈ 7.37 µM) was the least that counted as inhibitory (MIC).

Consider `CCCCNC(=O)c1ccc2c(c1)OC(COc1ccc(F)c(C(N)=O)c1F)CO2` (stereo not given), for which the minimal inhibitory concentration (MIC) in [1] is > 100 µg/mL.

For the molecule `CCCCCCCCCOc1ccc(F)c(C(N)=O)c1F`, the inhibition result in series [8], in series [9], in [14], in [15], in [17] and in series [18] was “Active” in each case. The MIC90 in series [10] is 6.25 µg/mL (≈ 20.9 µM); in series [11], 0.19 µg/mL (≈ 0.635 µM); in series [12] it was 12.5 µg/mL (≈ 41.8 µM); in [13], 0.39 µg/mL (≈ 1.3 µM). In addition, the MBC in [10] stood at 12.5 µg/mL (≈ 41.8 µM); in [11] it was 0.19 µg/mL (≈ 0.635 µM); in [12], 25 µg/mL (≈ 83.5 µM); in series [13] it was 0.78 µg/mL (≈ 2.61 µM); in series [1], 1 µg/mL (≈ 3.34 µM). The TD90 in series [3] is > 200 µg/mL. Also, the selectivity ratio in series [4] is > 200. Also, the figures for the minimal inhibitory concentration (MIC) in series [16] and in [1] were 16 µg/mL (≈ 53.4 µM) and 1 µg/mL (≈ 3.34 µM), respectively.

Regarding `NC(=O)c1c(F)ccc(OCC2CCc3ccccc3C2)c1F` (stereo not given), the MIC in [1] is > 100 µg/mL.

Take `NC(=O)c1c(F)ccc(OCC2COc3ccc([N+](=O)[O-])cc3O2)c1F` (stereo not given): in [1], the MBC is 2.5 µg/mL (≈ 6.83 µM) and 1.25 µg/mL (≈ 3.41 µM) was the least that counted as inhibitory (MIC).

In the case of `NC(=O)c1c(F)ccc(OCC2COc3cc(Cl)c(Cl)cc3O2)c1F` (stereo not given), the MIC90 worked out at 6.25 µg/mL (≈ 16 µM) in series [10], 3.12 µg/mL (≈ 8 µM) in series [11], 12.5 µg/mL (≈ 32 µM) in series [12] and 3.12 µg/mL (≈ 8 µM) in series [13]. Further, the MBC in [10] was 50 µg/mL (≈ 128 µM); in [11], 6.25 µg/mL (≈ 16 µM); in series [12], 50 µg/mL (≈ 128 µM); in series [13], 6.25 µg/mL (≈ 16 µM); in [1], 5 µg/mL (≈ 12.8 µM). Besides, the minimal inhibitory concentration (MIC) turned out to be 16 µg/mL (≈ 41 µM) in series [16] and 2.5 µg/mL (≈ 6.41 µM) in [1].

Regarding `CS(=O)(=O)Nc1ccc2c(c1)OC(COc1ccc(F)c(C(N)=O)c1F)CO2` (stereo not given), in [1], the minimum inhibitory concentration (MIC) was > 100 µg/mL.
